# Measured values reported in ChEMBL document CHEMBL1155517, “Rational design of a topical androgen receptor antagonist for the suppression of sebum production with properties suitable for follicular delivery” (J Med Chem, 2010).
# Calls of active or inactive are those of the source. No cut-off for these calls is given here.
# Key:
# Syrian golden hamster [1] = assay: Inhibition of cholesterol ester in Syrian golden hamster ear model for sebum at 1% administered topically BID 5 days a week for 2 weeks measured 18 to 24 hrs after the final dose; format: functional, Mesocricetus auratus
# [2] = Artificial human sebum-water partition coefficient, log K of the compound; format: physicochemical
# In short: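 About 5 mg artificial human sebum, spiked with drug at 1 mg/250 μL sebum, was equilibrated with 1 mL saturated aqueous solution at 37 C for 15 h. Drug concentration in the aqueous phase was then analysed, and the sebum–water partition coefficient was derived from it.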
# Syrian golden hamster [3] = assay: Inhibition of wax ester in Syrian golden hamster ear model for sebum at 1% administered topically BID 5 days a week for 2 weeks measured 18 to 24 hrs after the final dose; format: functional, Mesocricetus auratus
# Progesterone receptor = target: T1, Progesterone receptor (Homo sapiens, UniProt P06401); assay: Binding affinity to progesterone receptor by PRB assay
# T1 sequence (P06401 whole entry): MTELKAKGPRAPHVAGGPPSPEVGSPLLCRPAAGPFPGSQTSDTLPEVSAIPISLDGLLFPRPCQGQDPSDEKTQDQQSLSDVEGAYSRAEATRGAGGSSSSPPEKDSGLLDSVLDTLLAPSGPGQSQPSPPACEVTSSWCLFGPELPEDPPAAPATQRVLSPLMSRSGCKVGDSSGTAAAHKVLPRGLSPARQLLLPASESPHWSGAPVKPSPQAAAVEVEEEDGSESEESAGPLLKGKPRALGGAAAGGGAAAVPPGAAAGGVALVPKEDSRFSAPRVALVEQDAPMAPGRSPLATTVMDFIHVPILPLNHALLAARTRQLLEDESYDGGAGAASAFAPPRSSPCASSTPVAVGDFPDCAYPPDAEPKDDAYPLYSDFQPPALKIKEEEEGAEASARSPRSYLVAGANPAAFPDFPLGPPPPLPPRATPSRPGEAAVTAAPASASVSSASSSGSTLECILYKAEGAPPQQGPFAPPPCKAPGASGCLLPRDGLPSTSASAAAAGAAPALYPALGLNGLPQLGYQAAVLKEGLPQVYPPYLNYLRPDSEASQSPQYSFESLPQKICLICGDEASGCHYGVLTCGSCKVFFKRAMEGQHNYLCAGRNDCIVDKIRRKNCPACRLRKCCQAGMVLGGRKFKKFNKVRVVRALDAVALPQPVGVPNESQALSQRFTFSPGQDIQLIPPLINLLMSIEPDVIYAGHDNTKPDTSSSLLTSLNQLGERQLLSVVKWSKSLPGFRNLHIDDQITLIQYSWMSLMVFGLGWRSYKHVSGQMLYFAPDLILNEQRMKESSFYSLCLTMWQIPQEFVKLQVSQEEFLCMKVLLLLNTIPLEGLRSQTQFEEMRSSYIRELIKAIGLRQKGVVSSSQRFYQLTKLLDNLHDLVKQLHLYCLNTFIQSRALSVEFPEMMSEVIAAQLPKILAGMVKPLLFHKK
# [4] = Octanol-buffer partition coefficient, log D at pH 7.4; format: physicochemical; details: read-out: LogD7.4
# Androgen receptor [5] = target: T2, Androgen receptor (Homo sapiens, UniProt P10275); assay: Displacement of [3H]DHT from human AR expressed in baculovirus Sf9 cells system by scintillation counting
# T2 sequence (P10275 whole entry): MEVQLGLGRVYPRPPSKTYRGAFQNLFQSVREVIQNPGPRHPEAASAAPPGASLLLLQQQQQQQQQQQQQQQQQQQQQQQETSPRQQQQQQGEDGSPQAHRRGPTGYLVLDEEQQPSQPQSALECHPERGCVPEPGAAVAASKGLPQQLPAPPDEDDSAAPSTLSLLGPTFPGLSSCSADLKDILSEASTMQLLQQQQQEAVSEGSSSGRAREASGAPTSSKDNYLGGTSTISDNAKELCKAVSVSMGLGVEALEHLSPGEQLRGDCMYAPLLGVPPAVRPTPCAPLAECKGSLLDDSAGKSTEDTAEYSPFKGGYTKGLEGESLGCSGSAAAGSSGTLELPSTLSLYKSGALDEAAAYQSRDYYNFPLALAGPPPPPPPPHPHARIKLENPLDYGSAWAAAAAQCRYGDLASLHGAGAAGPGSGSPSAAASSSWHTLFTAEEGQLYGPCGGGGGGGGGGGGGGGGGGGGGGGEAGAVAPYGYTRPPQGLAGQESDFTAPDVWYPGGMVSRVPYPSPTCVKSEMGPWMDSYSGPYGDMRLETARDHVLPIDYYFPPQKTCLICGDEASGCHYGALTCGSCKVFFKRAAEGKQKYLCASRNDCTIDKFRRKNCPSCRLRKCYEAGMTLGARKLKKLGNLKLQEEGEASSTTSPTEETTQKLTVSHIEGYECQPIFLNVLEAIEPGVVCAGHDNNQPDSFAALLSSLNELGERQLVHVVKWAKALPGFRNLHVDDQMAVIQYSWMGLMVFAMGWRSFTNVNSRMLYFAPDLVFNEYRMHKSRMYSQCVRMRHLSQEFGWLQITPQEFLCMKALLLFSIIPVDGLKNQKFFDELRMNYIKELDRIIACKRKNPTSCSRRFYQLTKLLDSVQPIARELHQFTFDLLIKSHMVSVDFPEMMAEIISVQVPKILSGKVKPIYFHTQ
# Androgen receptor [6] = target: T2, Androgen receptor; assay: Antagonist activity at androgen receptor in human MDA-MB-453 cells coexpressing MMTV-ARE reporter gene assessed as inhibition of DHT-induced response; format: functional, cell-based
# Syrian golden hamster [7] = assay: Inhibition of wax ester in Syrian golden hamster ear model for sebum at 1.5% administered topically BID 5 days a week for 2 weeks measured 18 to 24 hrs after the final dose; format: functional, Mesocricetus auratus
# Syrian golden hamster [8] = assay: Inhibition of cholesterol ester in Syrian golden hamster ear model for sebum at 1.5% administered topically BID 5 days a week for 2 weeks measured 18 to 24 hrs after the final dose; format: functional, Mesocricetus auratus
# Syrian golden hamster [9] = assay: Reduction in wax ester-associated sebaceous gland size decrease in Syrian golden hamster ear model for sebum administered topically BID 5 days a week for 2 weeks measured 18 to 24 hrs after the final dose; format: functional, organism-based; details: Mesocricetus auratus
# In short: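 Hamsters were dosed on the ear twice daily for 2 weeks. Sebaceous gland size was quantified by fatty acid synthase immunohistochemical staining and correlated with wax ester reduction by correlation coefficient.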
# Mus musculus [10] = assay: Toxicity in BALB/c mouse assessed as lymph node contact hypersensitivity at 25% administered for 4 days; format: organism-based; details: in vivo, 96 h
# [11] = Elimination half life in Syrian golden hamster sebaceous gland at 0.2% administered topically after 8 hrs; format: ADME, tissue-based, Mesocricetus auratus; details: topical or ocular, read-out: beta t1/2 (converted)
# Sus scrofa [12] = assay: Toxicity in minipig assessed as systemic antiandrogenic effect at 25% administered topically BID for 7 days; format: organism-based; details: pig, in vivo, topical_or_ocular, 168 h
# Syrian golden hamster [13] = assay: Toxicity in Syrian golden hamster ear model for sebum assessed as cytotoxicity-mediated sebaceous gland size administered topically BID 5 days a week for 2 weeks measured 18 to 24 hrs after the final dose; format: organism-based, Mesocricetus auratus; details: in vivo, topical_or_ocular
# In short: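 After 2 weeks of twice-daily topical application to hamster ears, sebocytes were examined histopathologically for cytotoxic changes alongside the reduction in sebaceous gland size.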
# Rattus norvegicus [14] = assay: Liver blood flow in rat at 1 mg/kg, iv; format: ADME, organism-based; set-up: dose 1 mg/kg, route intravenous; details: in vivo
# Mus musculus [15] = assay: Toxicity in BALB/c mouse assessed as skin sensitization at 25% administered for 4 days; format: organism-based; details: in vivo, 96 h
# [16] = Binding affinity to thyroid hormone receptor
# Glucocorticoid receptor = target: T3, Glucocorticoid receptor (Homo sapiens, UniProt P04150); assay: Binding affinity to glucocorticoid receptor
# T3 sequence (P04150 whole entry): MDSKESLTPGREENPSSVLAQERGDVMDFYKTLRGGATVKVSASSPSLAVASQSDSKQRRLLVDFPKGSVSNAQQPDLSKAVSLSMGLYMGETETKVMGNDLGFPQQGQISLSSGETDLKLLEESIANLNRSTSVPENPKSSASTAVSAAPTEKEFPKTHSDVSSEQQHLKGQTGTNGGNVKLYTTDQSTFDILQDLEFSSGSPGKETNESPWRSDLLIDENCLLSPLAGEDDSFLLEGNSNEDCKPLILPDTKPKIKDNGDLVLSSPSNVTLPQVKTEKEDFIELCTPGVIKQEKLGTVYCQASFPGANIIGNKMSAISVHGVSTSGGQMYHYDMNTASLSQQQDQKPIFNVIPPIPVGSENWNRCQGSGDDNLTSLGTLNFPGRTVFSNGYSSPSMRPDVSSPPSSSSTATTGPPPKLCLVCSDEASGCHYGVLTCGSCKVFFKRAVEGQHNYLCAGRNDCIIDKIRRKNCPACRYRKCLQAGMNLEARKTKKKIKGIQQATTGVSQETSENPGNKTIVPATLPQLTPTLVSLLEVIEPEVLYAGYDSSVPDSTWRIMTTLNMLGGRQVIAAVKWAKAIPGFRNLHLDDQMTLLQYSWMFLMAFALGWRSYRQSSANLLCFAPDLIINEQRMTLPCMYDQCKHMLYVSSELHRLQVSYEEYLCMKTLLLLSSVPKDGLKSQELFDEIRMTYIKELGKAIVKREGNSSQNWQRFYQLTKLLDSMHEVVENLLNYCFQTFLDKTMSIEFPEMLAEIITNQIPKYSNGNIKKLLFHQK
# [17] = Clearance in human; format: ADME, organism-based; details: in vivo
# [18] = Clearance in rat at 1 mg/kg, iv; format: ADME, organism-based; set-up: dose 1 mg/kg, route intravenous; details: in vivo
# [19] = Intrinsic clearance in human liver microsomes after 1 hr by LC/MS/MS method; format: ADME, Microsome
# Estrogen receptor = target: T4, Estrogen receptor (Homo sapiens, UniProt P03372); assay: Binding affinity to estrogen receptor
# T4 sequence (P03372 whole entry): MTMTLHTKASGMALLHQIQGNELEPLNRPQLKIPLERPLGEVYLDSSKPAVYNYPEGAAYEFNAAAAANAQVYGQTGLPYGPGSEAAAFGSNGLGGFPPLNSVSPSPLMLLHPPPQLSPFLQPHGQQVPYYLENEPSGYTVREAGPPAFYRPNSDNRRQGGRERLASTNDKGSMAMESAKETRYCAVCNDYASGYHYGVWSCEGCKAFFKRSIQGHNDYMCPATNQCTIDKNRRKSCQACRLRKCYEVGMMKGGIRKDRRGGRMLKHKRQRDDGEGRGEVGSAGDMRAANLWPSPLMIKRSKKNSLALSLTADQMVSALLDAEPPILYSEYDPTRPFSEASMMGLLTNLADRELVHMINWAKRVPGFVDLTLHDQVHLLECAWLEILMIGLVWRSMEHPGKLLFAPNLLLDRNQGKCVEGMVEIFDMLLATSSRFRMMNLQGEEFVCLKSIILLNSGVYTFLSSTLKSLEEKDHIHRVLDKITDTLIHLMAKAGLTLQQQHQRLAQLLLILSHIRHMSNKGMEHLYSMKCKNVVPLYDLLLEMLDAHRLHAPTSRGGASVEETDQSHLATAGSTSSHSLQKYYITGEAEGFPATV
# [20] = Hamster sebum-water partition coefficient, log K of the compound; format: ADME
# Sus scrofa [21] = assay: Toxicity in minipig assessed as dermal toleration at 25% administered topically BID for 7 days; format: organism-based; details: pig, in vivo, topical_or_ocular, 168 h
# Syrian golden hamster [22] = assay: Inhibition of wax ester in Syrian golden hamster ear model for sebum administered topically BID 5 days a week for 2 weeks measured 18 to 24 hrs after the final dose; format: functional, Mesocricetus auratus
# In short: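 Golden Syrian hamster ear model with twice-daily topical dosing for 2 weeks in the vehicle chosen for phase 1 studies. Wax ester production was measured across a range of doses, and ED50 was expressed as % dose. Data are mean ± SEM, N = 5.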
# [23] = Drug level in Syrian golden hamster sebaceous gland at 0.2% administered topically after 8 hrs; format: ADME, tissue-based, Mesocricetus auratus; details: topical or ocular, read-out: Drug uptake
# Rattus norvegicus [24] = assay: Toxicity in Sprague-Dawley rat assessed as systemic antiandrogenic effect at 0.5 to 300 mg/kg, po administered once-daily for 7 days; format: organism-based; set-up: dose 0.5-300 mg/kg, route oral; details: in vivo, 168 h
SMILES,inhibition (INH) (Syrian golden hamster [1]),log K [2],inhibition (INH) (Syrian golden hamster [3]),IC50 (Progesterone receptor),logD [4],IC50 (Androgen receptor [5]),IC50 (Androgen receptor [6]),other results
N#Cc1ccc(Sc2ccccc2F)cc1C(F)(F)F,50%,4.48,64%,6950 nM,,,,
CCCN1CC(C)(C)[C@@H](Oc2ccc(C#N)c(C(F)(F)F)c2)C1=O,,2.74,,,3.33,,,
N#Cc1ccc(O[C@@H]2CCCC[C@H]2C#N)cc1C(F)(F)F,,3.03,,,3.4,,,
C[C@H](O)CC[C@H](C)Oc1ccc(C#N)c(C(F)(F)F)c1,,2.06,,,3.73,,,
N#Cc1ccc(Oc2ccc(F)cc2F)cc1C(F)(F)F,24%,4.06,31%,> 10000 nM,,488 nM,60 nM,
CC1(C)CN(Cc2ccccc2F)C(=O)[C@@H]1Oc1ccc(C#N)c(C(F)(F)F)c1,42%,3.95,72%,4820 nM,,174 nM,44 nM,
CSc1ccc(CN2CC(C)(C)[C@@H](Oc3ccc(C#N)c(C(F)(F)F)c3)C2=O)cc1,,4.6,,> 10000 nM,,316 nM,28 nM,inhibition (INH) (Syrian golden hamster [7]): 89%; inhibition (INH) (Syrian golden hamster [8]): 75%
CC1(C)CN(Cc2ccccc2)C(=O)[C@@H]1Oc1ccc(C#N)c(C(F)(F)F)c1,61%,3.92,78%,4400 nM,4.88,100 nM,38 nM,Activity (Syrian golden hamster [9]): Active; Activity (Mus musculus [10]): Non-toxic; half-life [11]: 7 h; Activity (Sus scrofa [12]): Non-toxic; Activity (Syrian golden hamster [13]): Non-toxic; LBF (Rattus norvegicus [14]): 80%; Activity (Mus musculus [15]): Non-toxic; IC50 [16]: > 10000 nM; IC50 (Glucocorticoid receptor): > 10000 nM; clearance [17]: 16 mL/min/kg; clearance [18]: 57 mL/min/kg; CLint scaled [19]: 121 mL/min/kg; IC50 (Estrogen receptor): > 10000 nM; log K [20]: 3.85; Activity (Sus scrofa [21]): Non-toxic; ED50 (Syrian golden hamster [22]): 0.02 mg/cm2; concentration at 8 h [23]: 156 µM; Activity (Rattus norvegicus [24]): Non-toxic
